# Key:
# Assay type in all cases: functional
# Bacillus subtilis = assay: Antibacterial activity against Bacillus subtilis subsp. subtilis str. 168 at 0.2 umol/disk after 24 hrs by agar plate diffusion assay
# Summary of the method: (§1)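 Paper disks 5 mm across loaded with 0.2 µmol of each isolated compound, placed on agar plates seeded with the test bacterium (B. subtilis 168, S. aureus ATCC 25923, E. coli ATCC 25922 or E. coli HB 101). Read-out is the diameter of the inhibition zone in mm.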
# Escherichia coli [1] = assay: Antibacterial activity against Escherichia coli ATCC 25922 at 0.2 umol/disk after 24 hrs by agar plate diffusion assay; summary of the method: as §1
# Escherichia coli [2] = assay: Antibacterial activity against Escherichia coli HB101 at 0.2 umol/disk after 24 hrs by agar plate diffusion assay; summary of the method: as §1
# Staphylococcus aureus = assay: Antibacterial activity against Staphylococcus aureus ATCC 25923 at 0.2 umol/disk after 24 hrs by agar plate diffusion assay; summary of the method: as §1
SMILES,inhibition zone (IZ) (Bacillus subtilis) [mm],inhibition zone (IZ) (Escherichia coli [1]) [mm],inhibition zone (IZ) (Escherichia coli [2]) [mm],inhibition zone (IZ) (Staphylococcus aureus) [mm]
Nc1nc([C@H]2[C@H](CNC(=O)c3cc(Br)c[nH]3)[C@@H](CNC(=O)c3cc(Br)c[nH]3)[C@@H]2C(=O)O)c[nH]1.O=C(O)C(F)(F)F [NAKAMURIC ACID],9,,,
COC(=O)[C@H]1[C@H](CNC(=O)c2cc(Br)c[nH]2)[C@@H](CNC(=O)c2cc(Br)c[nH]2)[C@@H]1c1c[nH]c(N)n1.O=C(O)C(F)(F)F [NAKAMURIC ACID METHYL ESTER],9,,,
Cl.Cl.Nc1ncc([C@H]2[C@H](CNC(=O)c3ccc[nH]3)[C@@H](CNC(=O)c3ccc[nH]3)[C@@H]2c2cnc(N)[nH]2)[nH]1 [DEBROMOSCEPTRIN],10,,,
Nc1nc([C@@H]2c3[nH]c(N)nc3C[C@H](CNC(=O)c3cc(Br)c[nH]3)[C@H]2CNC(=O)c2cc(Br)c[nH]2)c[nH]1.O=C(O)C(F)(F)F.O=C(O)C(F)(F)F [AGELIFERIN],14,8,11,11
Nc1nc([C@H]2[C@H](CNC(=O)c3cc(Br)c[nH]3)[C@@H](CNC(=O)c3cc(Br)c[nH]3)[C@@H]2c2c[nH]c(N)n2)c[nH]1.O=C(O)C(F)(F)F.O=C(O)C(F)(F)F [SCEPTRIN (TFA SALT)],16,9,13,16

# From ChEMBL document CHEMBL1144112, “New bromopyrrole alkaloids from the Indopacific sponge Agelas nakamurai” (1999)
